Data: ChEMBL document CHEMBL1157149, “Phosphonate-linked pyrrolo[2,1-c][1,4]benzodiazepine conjugates: synthesis, DNA-binding affinity and cytotoxicity” (2008)
Activity calls are given as the source filed them. The rule behind the calls is not given here.

Key:
PC-3 = assay: Cytotoxicity against human PC3 cells after 48 hrs by SRB method; conditions: PC-3, 48 h
SiHa = assay: Cytotoxicity against human SiHa cells after 48 hrs by SRB method
[1] = Cytotoxicity against human DWD cells after 48 hrs by SRB method
MCF7 = assay: Cytotoxicity against human MCF7 cells after 48 hrs by SRB method; conditions: MCF7, 48 h
[2] = Cytotoxicity against human GURAV cells after 48 hrs by SRB method
COLO 205 = assay: Cytotoxicity against human Colo205 cells after 48 hrs by SRB method; conditions: COLO 205, 48 h
[3] = molecular target: T1, Type II restriction enzyme BamHI (Bacillus amyloliquefaciens) (UniProt P23940); assay: Inhibition of BamH1 assessed as inhibition of pBR322 DNA cleavage
T1 sequence (whole entry): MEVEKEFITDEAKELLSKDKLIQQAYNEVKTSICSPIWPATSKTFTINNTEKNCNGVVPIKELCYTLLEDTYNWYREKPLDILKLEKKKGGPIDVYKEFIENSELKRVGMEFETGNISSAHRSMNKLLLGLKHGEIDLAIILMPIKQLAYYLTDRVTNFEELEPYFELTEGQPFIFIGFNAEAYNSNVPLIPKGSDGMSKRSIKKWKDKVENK
In short: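 PBD stocks were 100 μM in DMSO. Plasmid pBR322 (500 ng, single BamHI site) was preincubated with compound in 16 μL for 16 h at 37 °C. BamHI (20 U) and its buffer were then added to 20 μL, and digestion ran 1 h at 37 °C. Cut and uncut forms were resolved on 1% agarose in TAE (80 V, 2 h) and stained with ethidium bromide.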

A2780 = assay: Cytotoxicity against human A2780 cells after 48 hrs by SRB method; conditions: A2780, 48 h
DNA = assay: Binding affinity to calf thymus DNA assessed as change in thermal stability at pH 7.0 after 18 hrs by thermal denaturation assay; type: nucleic-acid assay; conditions: Bos taurus
In short: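 CT-DNA duplex at 100 µM (in phosphate) with ligand at 20 µM (1:5 ligand/DNA molar ratio) in 10 mM sodium phosphate, 1 mM EDTA, pH 7.00; compound added from concentrated MeOH solution. Incubated at 37 °C for 18 h. Absorbance at 260 nm followed while heating at 1 °C/min over 40–90 °C. Tm taken from dA260/dT derivative maxima; ΔTm relative to DNA alone.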

KB = assay: Cytotoxicity against human KB cells after 48 hrs by SRB method
CCRF-CEM [4] = assay: Cytotoxicity against human CCRF-CEM cells after 48 hrs by SRB method; conditions: read-out: pLC50 (the source's name) (converted)
RPMI-8226 = assay: Cytotoxicity against human RPMI8226 cells after 24 hrs by SRB method; type: functional; conditions: RPMI-8226, 24 h
HL-60 = assay: Cytotoxicity against human HL60 cells after 48 hrs by SRB method; conditions: HL-60, 48 h
[5] = Cytotoxicity against human colon cancer cells after 24 hrs by SRB method; type: functional; conditions: Cancer cell lines
MOLT-4 = assay: Cytotoxicity against human MOLT4 cells after 24 hrs by SRB method; type: functional; conditions: MOLT-4, 24 h
[6] = Cytotoxicity against human lung cancer cells after 24 hrs by SRB method; type: functional; conditions: Cancer cell lines
[7] = Cytotoxicity against human leukemia cells after 48 hrs by SRB method; conditions: Leukemia cell
[8] = Cytotoxicity against human melanoma cancer cells after 24 hrs by SRB method; type: functional; conditions: Melanoma cell
A549 = assay: Cytotoxicity against human A549 cells after 48 hrs by SRB method; conditions: A549, 48 h
[9] = Cytotoxicity against human ovarian cancer cells after 24 hrs by SRB method; type: functional; conditions: Cancer cell lines
CCRF-CEM [10] = assay: Cytotoxicity against human CCRF-CEM cells after 24 hrs by SRB method; type: functional
[11] = Cytotoxicity against human renal cancer cells after 24 hrs by SRB method; type: functional; conditions: Cancer cell lines
[12] = Cytotoxicity against human leukemia cells after 24 hrs by SRB method; type: functional; conditions: Leukemia cell, read-out: pTGI (converted)
K562 = assay: Cytotoxicity against human K562 cells after 48 hrs by SRB method; conditions: K562, 48 h
[13] = Cytotoxicity against human prostate cancer cells after 24 hrs by SRB method; type: functional; conditions: Cancer cell lines
SR = assay: Cytotoxicity against human SR cells after 24 hrs by SRB method; type: functional
[14] = Cytotoxicity against human CNS cancer cells after 48 hrs by SRB method; conditions: Cancer cell lines
[15] = Cytotoxicity against human breast cancer cells after 24 hrs by SRB method; type: functional; conditions: Cancer cell lines
[16] = read-out: pLC50 (the source's name) (converted)

`CCOP(=O)(CCCN1CCN(CCCCCOc2cc3c(cc2OC)C(=O)N2CCC[C@H]2C=N3)CC1)OCC` gave a GI50 (PC-3) of 30.5 µM, a GI50 (SiHa) of 2.46 µM and a GI50 [1] of 0.18 µM. For the same compound, the GI50 (MCF7) was 2.21 µM, the GI50 [2] was 2.18 µM and the GI50 (COLO 205) was 2.39 µM. For the same compound, the Activity [3] was “Active”, the GI50 (A2780) was 2.02 µM and the ΔTm (DNA) was 10 °C.

In the case of `CCOP(=O)(CCN1CCN(CCCOc2cc3c(cc2OC)C(=O)N2CCC[C@H]2C=N3)CC1)OCC`, the Activity [3] is reported as “Active” and the ΔTm (DNA) is reported as 9 °C.

For `COc1cc2c(cc1OCCCN1CCN(C)CC1)N=C[C@@H]1CCCN1C2=O`, the ΔTm (DNA) was 6.9 °C.

For `COc1cccc2c1C(=O)c1c(O)c3c(c(O)c1C2=O)C[C@@](O)(C(=O)CO)C[C@@H]3O[C@H]1C[C@H](N)[C@H](O)[C@H](C)O1` [DOXORUBICIN], the GI50 (SiHa) was 0.18 µM, the GI50 [1] was 0.11 µM and the GI50 (MCF7) was 0.18 µM. It also gave a GI50 [2] of 0.17 µM, a GI50 (COLO 205) of 0.14 µM and a GI50 (A2780) of 0.17 µM. It also gave a GI50 (KB) of 0.17 µM.

In the case of `CCOP(=O)(CCCOc1cc2c(cc1OC)C(=O)N1CCC[C@H]1C=N2)OCC`, the GI50 (SiHa) is reported as 2.1 µM, the GI50 [1] is reported as 2.2 µM and the GI50 (MCF7) is reported as 2.02 µM. The GI50 (KB) was 2.11 µM and the ΔTm (DNA) was 4.5 °C.

`COc1cc2c(cc1O)N=C[C@@H]1CCCN1C2=O` gave a ΔTm (DNA) of 0.7 °C.

For `CCOP(=O)(CCN1CCN(CCCCCOc2cc3c(cc2OC)C(=O)N2CCC[C@H]2C=N3)CC1)OCC`, the GI50 (PC-3) was 1.98 µM, the GI50 (SiHa) was 0.21 µM and the CC50 (CCRF-CEM [4]) was greater than 100 µM. The GI50 (RPMI-8226) was 2.29 µM, the CC50 (RPMI-8226; [16]) was greater than 100 µM and the GI50 (MCF7) was 2.01 µM. It also gave a GI50 [2] of 0.17 µM, a GI50 (HL-60) of 1.82 µM and a CC50 (HL-60; [16]) greater than 100 µM. The TGI (HL-60; read-out: pTGI (converted)) was 8.32 µM, the GI50 (COLO 205) was 1.87 µM and the GI50 [5] was 10 µM. For the same compound, the CC50 [5, 16] was 93.3 µM, the TGI ([5]; read-out: pTGI (converted)) was 46.8 µM and the GI50 (MOLT-4) was 2.14 µM. The CC50 (MOLT-4; [16]) was greater than 100 µM, the TGI (MOLT-4; read-out: pTGI (converted)) was 6.31 µM and the GI50 [6] was 10 µM. The CC50 [6, 16] was 100 µM, the TGI ([6]; read-out: pTGI (converted)) was 45.7 µM and the GI50 [7] was 1.95 µM. For the same compound, the CC50 [7, 16] was 100 µM, the GI50 [8] was 7.76 µM and the CC50 [8, 16] was 81.3 µM. The TGI ([8]; read-out: pTGI (converted)) was 30.2 µM, the GI50 (A549) was 2.64 µM and the Activity [3] was “Active”. The GI50 [9] was 13.8 µM, the CC50 [9, 16] was 100 µM and the TGI ([9]; read-out: pTGI (converted)) was 55 µM. For the same compound, the GI50 (CCRF-CEM [10]) was 1.91 µM, the GI50 [11] was 9.77 µM and the CC50 [11, 16] was 95.5 µM. It also gave a TGI ([11]; read-out: pTGI (converted)) of 53.7 µM, a TGI [12] of 12.3 µM and a GI50 (A2780) of 0.17 µM. For the same compound, the GI50 (K562) was 2.34 µM, the CC50 (K562; [16]) was greater than 100 µM and the TGI (K562; read-out: pTGI) was greater than 100 µM. For the same compound, the GI50 [13] was 17.8 µM, the CC50 [13, 16] was 100 µM and the TGI ([13]; read-out: pTGI (converted)) was 63.1 µM. For the same compound, the GI50 (KB) was 1.92 µM, the ΔTm (DNA) was 7.2 °C and the GI50 (SR) was 1.38 µM. The CC50 (SR; [16]) was 30.9 µM, the TGI (SR; read-out: pTGI (converted)) was 4.27 µM and the GI50 [14] was 3.02 µM. For the same compound, the CC50 [14, 16] was 89.1 µM, the TGI ([14]; read-out: pTGI (converted)) was 30.2 µM and the GI50 [15] was 5.62 µM. For the same compound, the CC50 [15, 16] was 95.5 µM and the TGI ([15]; read-out: pTGI (converted)) was 33.1 µM.

`CCOP(=O)(CCCN1CCN(CCCCOc2cc3c(cc2OC)C(=O)N2CCC[C@H]2C=N3)CC1)OCC` showed a ΔTm (DNA) of 7.1 °C.

With `CCOP(=O)(CCCN1CCN(CCCOc2cc3c(cc2OC)C(=O)N2CCC[C@H]2C=N3)CC1)OCC` the Activity [3] was “Active” and the ΔTm (DNA) was 9.9 °C.
